Data on 71 compounds can be found in ChEMBL document CHEMBL4513216, “Probing the Open Global Health Chemical Diversity Library for Multistage-Active Starting Points for Next-Generation Antimalarials” (ACS Infect Dis, 2020).

The series is described as follows: Toxicity liver stage against HepG2, at 10uM. In kind it is cell-based. The note with it: human, HepG2-A16-CD81EGFP cells; read-out: INHIBITION
More on the design: test concentration 10 uM, cell line HepG2-A16-CD81EGFP. The method in brief:
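Uninfected HepG2-A16-CD81EGFP cells, 3 × 10^3 per well, 1536-well, plated on prespotted compound at 10 μM final, parasite-free screening media added to match infected plates; puromycin 10 μM positive, DMSO 0.5% negative; run in parallel with 48 h PbLuc assay at 37 °C, 5% CO2; viability by CellTiter-Glo luminescence, normalized to controls.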
Consider `COc1ccc(Cl)c(-c2noc3ncn(CCC(=O)O)c(=O)c23)c1`, for which the cytotoxicity at 10 µM is 7.25%.
Under `Cc1nnc(SCc2cc(=O)n3c4c(sc3n2)CCCC4)[nH]1` stands -9.67%.
Under `CCS(=O)(=O)Nc1ccc2c(c1)OCC(C)(C)C(=O)N2C` stands -17.2%; under `COCCNC(=O)Cn1cc(OCc2ccc(F)cc2)c(=O)cc1C`, -3.04%.
Under `CNC(=O)CS(=O)(=O)C1CCN(S(=O)(=O)c2ccccc2Cl)CC1` stands 11.7%; under `CCCc1ccc(N2CCN(Cc3nc4ccccc4n3C)CC2)cc1`, 7.06%.
Take `O=C(c1ccno1)N1CCC2(CC1)C(=O)N(CC1CC1)c1ccccc12`: the cytotoxicity at 10 µM was 7.85%.
Turning to `CCCN(C(=O)CCS(=O)(=O)Cc1ccccc1)c1cccc(C)c1`, the cytotoxicity at 10 µM is -2.67%.
Under `CCc1ccc(NC(=O)c2n[nH]c(-n3cnnc3)n2)cc1` stands 4.68%; under `CCN1CCCC(O)(CNCc2ccccn2)C1` (stereo unspecified), -5.69%.
The value for `c1ccc(-c2nn3c(CN4CCOCC4)nnc3s2)nc1` was 9.9%; that for `CC(=O)N1CCC1c1nc(-c2ccc(C)s2)no1` (stereo unspecified) was -1.78%; that for `Cn1cc(CN2CCCCC2c2ccc(-c3cnn(C)c3)nc2)cn1` (stereo unspecified) was 9.25%.
Under `CN(C)C(=O)C1CN(c2ncccn2)CCN1C` (stereo unspecified) stands -0.419%.
Take `Cc1nccc(N2CCN(C3CCOCC3)CC(C(=O)N(C)C)C2)n1` (stereo unspecified): the cytotoxicity at 10 µM came to 2.12%.
Under `Cc1ncc(CN2CCC(c3nc(O)cc(-c4ccsc4)n3)CC2)cn1` stands -11.8%.
The value for `O=C(CC1CCN(CCc2ccccc2)CC1)NC1CCOCC1` was 3.31%; that for `CCCC(=O)N1CCCC(c2cc3cccnc3c(O)n2)C1` (stereo unspecified) was 7.53%; that for `O=C(CCN1CCc2ccccc21)N1CC(C(=O)N2CCOCC2)C1` was -26.7%.
As to `O=C(Cc1ccsc1)N1CCC(c2noc(-c3cccnc3)n2)CC1`, the cytotoxicity at 10 µM is -18.2%.
The value for `O=C(c1ccc(O)nc1)N1Cc2ccccc2OC2(CCOCC2)C1` was -44.2%; that for `CNC(=O)C1CN(Cc2c[nH]cn2)CCN(C2CCOCC2)C1` (stereo unspecified) was -17%.
Under `CC(=O)N1CCC2(CC1)CC(NS(C)(=O)=O)c1ccccc1O2` (stereo unspecified) stands 5.53%; under `CC(=O)Nc1ccc(SCC(O)COCc2ccc3c(c2)OCO3)cc1` (stereo unspecified), 3.56%; under `O=C(CC1OCCc2ccccc21)NCCn1cccc1` (stereo unspecified), 1.71%.
Under `Cc1ocnc1CNC(=O)Nc1ccc(N2CCOC(C)C2)cc1` (stereo unspecified) stands -2.8%; under `COc1c(C2CCCN2CCOc2ccccc2C#N)c(C)nn1C` (stereo unspecified), 2.59%.
For `CCS(=O)(=O)c1ccc(N2CCC(NC(=O)NC(C)CO)CC2)cc1` (stereo unspecified), the cytotoxicity at 10 µM was 13.9%.
Under `CS(=O)(=O)Cc1ccc(C(=O)N2CCCC(n3cncn3)C2)o1` (stereo unspecified) stands -9%; under `COCCCN(Cc1ccncc1)C(=O)CSc1ccc(F)cc1`, 0.807%.
As for `O=S(=O)(Cc1c(F)cccc1Cl)Cc1nnnn1C1CC1`, the cytotoxicity at 10 µM was -5.19%.
With `CCC(=O)N1CCC(NC2CCSCC2)C1` (stereo unspecified), the cytotoxicity at 10 µM worked out at 2.85%.
Take `Cc1occc1CNC(=O)Nc1ccc2nc(N3CCOCC3)oc2c1`: the cytotoxicity at 10 µM was 9.5%.
The value for `CC(C)(O)CNc1ccc(C#N)c(C(F)(F)F)c1` was 1.23%; that for `CCc1nc(C2CCCN2C(=O)CCCOc2cccc(F)c2)no1` (stereo unspecified) was 11.1%; that for `Cc1noc([C@H]2C[C@@H]3CCN(C(=O)c4cccn4C)C[C@H]3O2)n1` was -103%.
Under `CN(Cc1nc(-c2ccccc2)no1)Cc1cnc(N2CCOCC2)s1` stands -1.48%.
The value for `Cc1ccccc1N1CCN(C(=O)c2cnc(N(C)C)nc2C)C(C)C1` (stereo unspecified) was 15.3%; that for `N[C@H]1CN(C(=O)c2ccc(Cl)cc2F)C[C@@H]1C1CC1` was -44.3%; that for `CN(C)[C@H]1CCN(c2ccnc(C(=O)NCc3ccco3)c2)C1` was 4.12%.
In the case of `COCC1CCN(C(=O)c2cn(Cc3cccc(C(F)(F)F)c3)nn2)C1` (stereo unspecified), the cytotoxicity at 10 µM is -0.695%.
As to `c1cnn(CCC2CCCCN2Cc2cnc(C3CCCCC3)nc2)c1` (stereo unspecified), the cytotoxicity at 10 µM stood at 0.106%.
Under `CC(C)(O)CCc1cccc(C(=O)NCC2COCCO2)c1` (stereo unspecified) stands -6.38%; under `FC(F)(F)C1CN(Cc2cnc3c(-c4ccccc4)cnn3c2)CCO1` (stereo unspecified), -2.34%.
Turning to `CC(C(=O)N(C)Cc1noc(C2CCC2)n1)N1CCc2ccccc2C1` (stereo unspecified), the cytotoxicity at 10 µM was -79.1%.
Under `COc1cccc(OC)c1OCCN1C(=O)CCNC1=O` stands -7.89%; under `CC(C)c1nccn1Cc1cc(C(=O)NCC(C)n2ccnc2)n[nH]1` (stereo unspecified), -0.419%; under `N#Cc1ccc(Oc2cc(F)c(CN3CCCC3)c(F)c2)nc1`, -8.74%.
Regarding `CNc1ncccc1C(=O)N1CCN(C)C2(CCN(C)CC2)C1`, the cytotoxicity at 10 µM stood at 7.16%.
The value for `CNC(=O)[C@@H]1C[C@@H](NC(=O)c2cn(C)nc2C)CN1Cc1sccc1C` was -5.58%; that for `CCSCCn1c(=O)n(Cc2ccc(F)cc2)c2ncc(C(=O)O)cc21` was -2.54%; that for `Cc1cc(C)n(CCCN(C)C(=O)CN2CC3(CCNCC3)OC2=O)n1` was 5.25%.
The value for `Cc1nc(O)cc(CCNc2nc(N(C)C)nc(C)c2C)n1` was -3.03%; that for `COc1ccc(F)c(CN2CCCC(c3cc(O)nc(C)n3)C2)c1` (stereo unspecified) was 7.3%; that for `CCc1nc(CNc2ccc(-c3nc(C4CC4)no3)cn2)no1` was -6.14%.
The value for `CN(C)C(=O)c1ccc(N2CCC3(CCC(=O)N(CCO)C3)CC2)nc1` was 3.8%.
With `CC(C)C(=O)N1CCC(c2nc3c([nH]2)CCCNC3=O)CC1`, the cytotoxicity at 10 µM is 1.74%.
Under `CCCC1(CO)CCCN(c2ncnc3c2c(C)nn3C)C1` (stereo unspecified) stands 2.72%; under `Cc1cccc(-c2nccn2C2CC(=O)N(C(C)C)C2)n1` (stereo unspecified), 5.62%.
For `OC1(CNCc2noc(Cc3ccccc3)n2)CCCNC1` (stereo unspecified), the cytotoxicity at 10 µM turned out to be 5.19%.
As for `CCc1cc(N(C)Cc2ncc[nH]2)nc(N2CCOCC2)n1`, the cytotoxicity at 10 µM is -1.61%.
Take `CC(C)N(Cc1ccccn1)Cc1nc2c(cnn2C)c(=O)[nH]1`: the cytotoxicity at 10 µM was -6.42%.
As to `Cc1nc(C)c(CC(=O)Nc2nnc(C(C)C)s2)c(=O)[nH]1`, the cytotoxicity at 10 µM was -7.16%.
In the case of `Cc1nc(CN2CCCC(N(C)CCc3ccncc3)C2)no1` (stereo unspecified), the cytotoxicity at 10 µM is -6.93%.
With `COc1cccc(COCC(=O)N2CCCC(c3cc(C)[nH]n3)C2)c1` (stereo unspecified), the cytotoxicity at 10 µM was -6.81%.
Turning to `O=C(NCc1ccc(Cl)cc1)N1CCN(CC(O)C2CC2)CC1` (stereo unspecified), the cytotoxicity at 10 µM came to 8.66%.
Take `CNCC1CCC(c2cc(CN(C)C(=O)c3cnccn3)n(C)n2)CC1` (stereo unspecified): the cytotoxicity at 10 µM is -5.1%.
Turning to `c1ccc(CN2Cc3[nH]nc(COc4cccnc4)c3C2)nc1`, the cytotoxicity at 10 µM is -109%.
The value for `Cc1noc(C)c1CN1CCc2ncnc(-c3cccnc3)c2CC1` was -97.9%.
With `Cn1ccnc1C(=O)N1CCC2(CCN2Cc2ccc(F)cc2)C1` (stereo unspecified), the cytotoxicity at 10 µM was -97%.
Under `O=c1occ(CN2CCCCCC2)c(O)c1CN1CCCCCC1` stands -8.1%.
